Measured values as given in PMC11078769 (Heliyon, 2024).

Experiments:
[1] = system: L. monocytogenes ATCC 19115; assay: Inhibition of biofilm formation, crystal violet; type: cell-based, Listeria monocytogenes; settings: sodium lactate at 5 % (positive control); 37 °C, 24 h, crystal violet A570
Outline: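 Test compound stock mixed with L. monocytogenes at 10^6 CFU/mL to final 2, 4 and 8 μg/mL, grown in microplate wells. Phosphate buffer (pH 7.0) served as negative control. Planktonic cells removed, wells washed twice with phosphate buffer, then stained 30 min with 0.1 % crystal violet and rinsed. Bound dye eluted with 95 % ethanol. Run in triplicate.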

MCF10A human cells = settings: 0.27 to 27 μmol/L; cited from earlier work
[2] = system: defibrinated erythrocytes; settings: enterocin AS-48 at 5–20 μmol/L; cited from earlier work
L. monocytogenes = settings: as reported; cited from earlier work
CCDC18Co human cells = settings: 0.27 to 27 μmol/L; cited from earlier work

Molecule: CC(O)C(=O)[O-].[Na+] (centres unmarked) [sodium lactate]
- inhibition rate of biofilm formation [1]: 54.36%

Molecule: enterocin AS-48
- Cytotoxicity (MCF10A human cells): no cytotoxicity
- percent hemolysis [2]: 3%–22.6
- MIC (L. monocytogenes): 0.1 µg/mL
- Cytotoxicity (CCDC18Co human cells): no cytotoxicity
